Source: ChEMBL document CHEMBL1132170, “Structural and conformational requirements for high-affinity binding to the SH2 domain of Grb2(1)” (J Med Chem, 1999)
Square brackets hold non-standard residues; d marks the D form. Peptide text beside a SMILES is read from it. * marks the point of attachment. pY = N[C@@H](Cc1ccc(OP(=O)(O)O)cc1)C(=O)O; Propionyl = CCC(=O)*; NHBu = CCCCN*

Tests used:
[1] = molecular target: Proto-oncogene tyrosine-protein kinase Src (Homo sapiens, UniProt P12931); assay: Inhibitory activity against binding of Src protein tyrosine kinase SH2 domain to biotinylated EPQY*EEIPI Peptide by ELISA.
Sequence of Proto-oncogene tyrosine-protein kinase Src (P12931 2-536 limits assumed): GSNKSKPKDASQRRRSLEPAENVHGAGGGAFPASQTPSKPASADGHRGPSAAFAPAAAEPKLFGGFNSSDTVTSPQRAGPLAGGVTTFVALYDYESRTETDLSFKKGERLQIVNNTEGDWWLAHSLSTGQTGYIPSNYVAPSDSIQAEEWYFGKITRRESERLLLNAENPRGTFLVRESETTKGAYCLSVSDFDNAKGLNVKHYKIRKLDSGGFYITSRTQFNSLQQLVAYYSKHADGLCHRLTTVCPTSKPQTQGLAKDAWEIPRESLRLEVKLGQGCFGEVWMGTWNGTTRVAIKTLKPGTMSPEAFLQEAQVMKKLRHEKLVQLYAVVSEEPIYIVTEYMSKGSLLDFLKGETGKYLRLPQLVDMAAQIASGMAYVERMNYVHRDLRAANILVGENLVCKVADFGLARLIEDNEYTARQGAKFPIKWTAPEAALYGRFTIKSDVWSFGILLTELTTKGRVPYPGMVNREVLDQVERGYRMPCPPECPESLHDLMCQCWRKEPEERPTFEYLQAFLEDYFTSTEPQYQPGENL
How it was run: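 It competes with test compounds against biotinylated EPQY*EEIPI (6.0 nM) on streptavidin-coated plates for 1 h at rt. Detection is anti-GST, then AP-conjugated secondary with pNPP at 405 nm. IC50 comes from nonlinear regression, adjusted to the on-plate control peptide.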

[2] = molecular target: Growth factor receptor-bound protein 2 (Homo sapiens, UniProt P62993); assay: Inhibitory activity against binding of Growth factor receptor bound protein 2 to biotinylated KPFY*VNVEF Peptide by ELISA.
How it was run: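 It is competed with test compounds against biotinylated KPFY*VNVEF (4.0 nM) captured on streptavidin plates for 1 h at rt. Bound GST is detected by rabbit anti-GST, then AP anti-rabbit with pNPP, read at 405 nm. IC50 comes from nonlinear regression, normalized to the on-plate control peptide.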

| SMILES | IC50 [1] | IC50 [2] |
| --- | --- | --- |
| CC(C)[C@H]1NC(=O)[C@H](Cc2ccc(OP(=O)(O)O)cc2)NC(=O)CNC(=O)[C@@H]2CCCN2C(=O)[C@@H](C(C)C)NC(=O)[C@H](CC(N)=O)NC1=O |  | 520 nM |
| CC(C)[C@@H]1NC(=O)[C@H](Cc2ccc(OP(=O)(O)O)cc2)NC(=O)CCCCCCNC(=O)[C@@H]2CCCN2C(=O)[C@H](C(C)C)NC(=O)[C@H](CC(N)=O)NC1=O | > 100000 nM |  |
| CC(=O)N[C@H]1CSSC[C@@H](C(=O)O)NC(=O)[C@H]2CCCN2C(=O)[C@H](C(C)C)NC(=O)[C@@H](CC(N)=O)NC(=O)[C@H](C(C)C)NC(=O)[C@@H](Cc2ccc(OP(=O)(O)O)cc2)NC1=O | 38000 nM |  |
| CC(C)[C@@H]1NC(=O)[C@H](Cc2ccc(OP(=O)(O)O)cc2)NC(=O)OCCCCCNC(=O)[C@@H]2CCCN2C(=O)[C@H](C(C)C)NC(=O)[C@H](CC(N)=O)NC1=O | > 100000 nM |  |
| CC(C)[C@H]1NC(=O)[C@H](Cc2ccc(OP(=O)(O)O)cc2)NC(=O)OCCCCCNC(=O)[C@@H]2CCCN2C(=O)[C@@H](C(C)C)NC(=O)[C@H](CC(N)=O)NC1=O |  | 710 nM |
| CC(=O)N[C@H]1CCCCNC(=O)[C@H]2CCCN2C(=O)[C@H](C(C)C)NC(=O)[C@@H](CC(N)=O)NC(=O)[C@H](C(C)C)NC(=O)[C@@H](Cc2ccc(OP(=O)(O)O)cc2)NC1=O | > 150000 nM | 70 nM |
| CC(=O)N[C@H]1CCCCNC(=O)[C@H]2CCCN2C(=O)[C@H](C(C)C)NC(=O)[C@@H](CC(N)=O)NC(=O)[C@H](CC2CCCCC2)NC(=O)[C@@H](Cc2ccc(OP(=O)(O)O)cc2)NC1=O | > 150000 nM | 1610 nM |
| CC(C)[C@H](NC(=O)[C@H](CC(N)=O)NC(=O)[C@@H](NC(=O)[C@H](Cc1ccc(OP(=O)(O)O)cc1)NC(=O)[C@H](Cc1ccccc1)NC(=O)[C@@H]1CCCN1C(=O)[C@@H](N)CCCCN)C(C)C)C(=O)N[C@@H](CCC(=O)O)C(=O)N[C@@H](Cc1ccccc1)C(=O)O (H-KPF[pY]VNVEF-OH) |  | 700 nM |
| CCCCNC(=O)[C@@H]1CCCN1C(=O)[C@@H](NC(=O)[C@H](CC(N)=O)NC(=O)[C@@H](NC(=O)[C@H](Cc1ccc(OP(=O)(O)O)cc1)NC(=O)CC)C(C)C)C(C)C (Propionyl-[pY]VNVP-NHBu) | > 100000 nM | 1630 nM |

Now from value to compound:

| IC50 [1] | IC50 [2] | SMILES |
| --- | --- | --- |
| > 100000 nM |  | CC(C)[C@@H]1NC(=O)[C@H](Cc2ccc(OP(=O)(O)O)cc2)NC(=O)CNC(=O)[C@@H]2CCCN2C(=O)[C@H](C(C)C)NC(=O)[C@H](CC(N)=O)NC1=O |
| > 100000 nM | 10800 nM | CC(C)[C@H]1NC(=O)[C@H](Cc2ccc(OP(=O)(O)O)cc2)NC(=O)CNC(=O)[C@H]2CCCN2C(=O)[C@@H](C(C)C)NC(=O)[C@H](CC(N)=O)NC1=O |
|  | 600 nM | CC(C)[C@H]1NC(=O)[C@H](Cc2ccc(OP(=O)(O)O)cc2)NC(=O)CCCCCCNC(=O)[C@@H]2CCCN2C(=O)[C@@H](C(C)C)NC(=O)[C@H](CC(N)=O)NC1=O |
| > 150000 nM | 1340 nM | CC(=O)N[C@H]1CCCCNC(=O)[C@H]2CCCN2C(=O)[C@H](C(C)C)NC(=O)[C@@H](CC(N)=O)NC(=O)[C@H](CC(C)C)NC(=O)[C@@H](Cc2ccc(OP(=O)(O)O)cc2)NC1=O |
| > 150000 nM | 110 nM | CC(=O)N[C@H]1CCCCNC(=O)[C@H]2CCCN2C(=O)[C@H](CC2CCCCC2)NC(=O)[C@@H](CC(N)=O)NC(=O)[C@H](C(C)C)NC(=O)[C@@H](Cc2ccc(OP(=O)(O)O)cc2)NC1=O |
| 73000 nM | 180 nM | CC(=O)N[C@@H]1CCCCNC(=O)[C@H]2CCCN2C(=O)[C@H](C(C)C)NC(=O)[C@@H](CC(N)=O)NC(=O)[C@H](C(C)C)NC(=O)[C@@H](Cc2ccc(OP(=O)(O)O)cc2)NC1=O |
